HCT116 bCat-KO: beta-catenin-lacking colon tumor cell growth suppression; HCT116 beta-catenin knockout viability, CellTiter-Glo, 60 h; hits give low values; viability, % at 10 µM; actives 1.5% (n = 140,000); AID 818;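 active means viability at or under a set limit, the compound median less 4 SD, cut at about 6% in these data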
HUVEC inhibit: blocks proliferation of human endothelial cells. viability, % at 10 µM (by protocol). HUVEC proliferation, CellTiter-Glo luminescence, 72 h; hits give low values. actives 1.1% (n = 86,000);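 active means viability at or below 30%; inactive means viability above 30%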
PTEN del growth: suppresses growth of cells with PTEN deletion; HCT116 PTEN-null viability, CellTiter-Glo, 60 h; hits give low values; viability, % at 10 µM; actives 1.2% (n = 140,000); AID 827;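 active means viability at or below a set limit, 4 SD under the median of all tested compounds, cut at about 3.7% in these data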;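 further: PTEN knockout HCT116 line with beta catenin targeted HCT116 as companion control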
H69AR inhibit: growth inhibitors of human H69AR lung tumor cells; H69AR lung tumor viability, ATP luminescence, 72 h; hits give low values; viability, % at 10 µM; actives 6% (n = 85,000);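 active means viability at or below 40%; inactive means viability above 40%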;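 further: multidrug resistant small cell line overexpressing MRP-1 efflux transporter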
Lung fibro prol: blocks proliferation of human lung fibroblasts; LL 47 human lung fibroblast viability, ATP luminescence; hits give low values; actives 1.1% (n = 85,000); viability, % at 10 µM;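 active means viability at or below 50% in the single dose screen; inactive means viability above 50%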;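 further: compound exposure lasted 72 h before the ATP readout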
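test system = LL 47 human lung fibroblasts | amount = 1,150 fibroblasts seeded per well | medium = 15% FBS in IMEM | times = overnight cell rest, 72 h compound treatment at 37 °C | measured by = CellTiter-Glo luminescence measuring cellular ATP | read-out = viability percentage against median untreated-cell control | benchmarks = cell-only wells, no compound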
A number is an active result; - = inactive; . = no result shown. The full list was thinned out, with hits kept by preference.

SMILES | HCT116 bCat-KO | HUVEC inhibit | PTEN del growth | H69AR inhibit | Lung fibro prol
COC(=O)c1ccccc1OCC(=O)N1CCN(c2ccc(OC)cc2)CC1 | - | . | - | . | .
CC1CCc2sc(C(=O)Nc3nnc(SCc4ccc(F)cc4)s3)cc2C1 (centres undefined) | - | - | - | - | -
O=C(Nc1ccc2oc(-c3ccc(Cl)c(Cl)c3)nc2c1)c1ncn[nH]1 | 1.0 | . | 0.9 | . | .
Clc1cccc(-c2cc3nc4c(c(N5CCNCC5)n3n2)CCCC4)c1 | 1.5 | 1.1 | 1.0 | 1.9 | 1.9
COc1cc(CN(C)CCc2ccccc2)ccc1OCc1ccccc1 | - | . | - | . | .
COc1ccc(C(C[N+](=O)[O-])c2c(-c3ccccc3)cc3ccccn23)cc1 (centres undefined) | 3.3 | - | 1.9 | 11.9 | 43.4
CCC/C(O)=C1\C(=O)CC(C)(C)CC1=Nc1ccc(OC)cc1OC | - | - | - | 21 | -
COc1ccc(N(C(=O)c2ccco2)S(=O)(=O)c2cc(Cl)c(Cl)cc2Cl)cc1 | - | - | - | 20 | -
O=C(C#Cc1cccc([N+](=O)[O-])c1)c1ccccc1 | - | - | 3.7 | 2.6 | 48
O=C(NC(CC(=O)N1CCN(c2ccc([N+](=O)[O-])cc2)CC1)c1ccccc1)c1ccccc1Cl (centres undefined) | - | . | - | . | .
CCc1ccc2c(c1)C1(NN=C(c3ccc(C)cc3)S1)C(=O)N2 (centres undefined) | 1.4 | 9.8 | 1.7 | 2.3 | 47
Cc1nc2c3ccccc3nc(SCC(=O)N3CC(C)CC(C)C3)n2n1 (centres undefined) | - | - | - | 20 | -
CCCCCc1c(C)nc(Nc2nc(C)c3cc(OC)ccc3n2)[nH]c1=O | - | - | - | - | -
O=C(CN(CC1CCCO1)C(=O)CCC(=O)Nc1nccs1)NCc1ccccc1 (centres undefined) | - | - | - | - | -
COc1ccc(NC(=O)COC(=O)C2CCC(C(C)(C)C)CC2)c([N+](=O)[O-])c1 (centres undefined) | - | . | - | . | .
CCc1ccc2c(c1)/C(=N/N(C)C(=S)NC)C(=O)N2 | - | . | - | . | .
O=C(N/N=C/c1ccc(Br)s1)c1ccccc1[N+](=O)[O-] | - | . | - | . | .
Cc1ccc(S(=O)(=O)Oc2ccc(/C=N/NC(=O)c3nn(C)cc3[N+](=O)[O-])cc2)cc1 | - | . | - | . | .
Cc1cccc(C(=O)O/N=C(\N)Cc2ccc([N+](=O)[O-])cc2)c1 | - | - | - | 3.6 | -
Cn1c(SCC(=O)N2c3ccccc3Sc3ccccc32)nc2ccccc21 | - | . | - | . | .
O=C(Nc1cccc(-c2nc3ccccc3o2)c1)c1ccc(N2C(=O)C3C4C=CC(C4)C3C2=O)cc1 (centres undefined) | - | - | - | 39.0 | -
Cc1ccc(Cl)cc1N1CCN(C(=O)c2cc3c(=O)[nH]c4ccccc4c3n2C)CC1 | 5.6 | . | - | . | .
CC(C)(C)c1ccc(C(=O)NNC(=O)c2ccc(Cl)cc2)cc1 | - | . | - | . | .
COc1ccc(-c2ncccc2OC(=O)C23CC4CC(CC(C4)C2)C3)cc1 | - | . | - | . | .
CCCc1cc(=O)[nH]c(/N=C(/NC(=O)c2ccccc2)Nc2ccc3c(c2)OCCO3)n1 | . | - | . | 32.4 | -
SMILES | HCT116 bCat-KO | HUVEC inhibit | PTEN del growth | H69AR inhibit | Lung fibro prol
O=C(CSc1nc2c(c(C(F)(F)F)n1)CCc1ccccc1-2)NCc1ccco1 | - | - | - | 30 | -
COc1ccc(C(=O)/C=C/c2ccc(OC)c(O)c2)c(F)c1 | 5.6 | . | - | . | .
CC(NC(=O)CCl)c1ccc(Cl)c(Cl)c1 (centres undefined) | 2.9 | . | 3.8 | . | .
COc1ccc2c(C)nc(Nc3nc(C)c(C)c(=O)[nH]3)nc2c1 | 1.7 | 14.4 | 1.6 | 30.5 | 13.1
CCOc1ccc(C(=O)C[n+]2ccccc2C)cc1 | - | . | - | . | .
CC(NC(=O)CSc1nc2sc3c(c2c(=O)n1-c1ccccc1)CCCC3)c1ccccc1 (centres undefined) | - | - | - | 1.9 | -
COc1cccc(-n2nc(C(C)=O)c(C#N)c2-c2ccco2)c1 | - | . | - | . | .
CCOc1cccc(C2c3c(oc4ccccc4c3=O)C(=O)N2c2ccccn2)c1 (centres undefined) | - | - | - | - | -
COc1ccc(N2C(N)=C(C#N)C(c3cccnc3)C3=C2CC(C)(C)CC3=O)cc1 (centres undefined) | - | - | - | 18 | -
Cc1cc(C)n2nc(SCC#N)nc2n1 | - | . | - | . | .
COc1cc(/C=c2\s/c(=C(/C#N)C(=O)N3CCCC3)n(-c3ccccc3)c2=O)ccc1O | - | 12.5 | - | 10.4 | -
Cc1ccc(C(=O)O/N=C(\N)c2cccnc2)cc1[N+](=O)[O-] | - | . | - | . | .
FC(F)(F)c1cc(-c2ccco2)nc(N2CCN(c3ccccc3)CC2)n1 | - | - | - | - | -
Fc1ccc(Nc2ccnc(Nc3ccc(F)cc3)n2)cc1 | - | . | - | . | .
CC(=O)Nc1ccc(S(=O)(=O)N2CCN(c3nc(NC4CCCC4)c4ccccc4n3)CC2)cc1 | 1.5 | 11 | 1.5 | 1.4 | -
CCOC(=O)C1CCCN(C(=O)Cn2cnc3c2c(=O)n(C)c(=O)n3C)C1 (centres undefined) | - | - | - | - | -
CCn1cc(CNC(=O)/C=C/c2ccc([N+](=O)[O-])cc2)cn1 | - | . | - | . | .
Cc1ccc(NC(=O)c2cc(-n3cnnc3)ccc2Cl)cc1 | - | - | - | - | -
CCN1CCN(c2ncc(C(=O)Nc3c(F)cc(F)cc3Br)c3ccccc23)CC1 | - | - | - | 21.4 | -
Cc1ccc(OCc2nnc(SCC(=O)c3cccc([N+](=O)[O-])c3)n2C)cc1 | - | . | - | . | .
CC1=NOC(=O)/C1=C\c1ccc(-c2ccc(Cl)cc2Cl)o1 | 4.7 | . | - | . | .
CCOC(=O)c1ccc(NC(=O)C(C)N2C(=O)c3ccccc3C2=O)cc1 (centres undefined) | - | - | - | - | -
COC(=O)c1ccc2c(=O)[nH]c(CN3c4ccccc4CC3C)nc2c1 (centres undefined) | - | - | - | - | -
CCOC(=O)N1CCN(C(=O)c2ccc3c(c2)sc2nc(-c4ccc(OC)cc4)cn23)CC1 | - | . | - | . | .
C=CCN(CC=C)S(=O)(=O)c1ccc(NC(=S)NC(=O)Cc2ccc(OC)cc2)cc1 | - | . | - | . | .
SMILES | HCT116 bCat-KO | HUVEC inhibit | PTEN del growth | H69AR inhibit | Lung fibro prol
C=CCOn1c(C)c(C(C)=O)c2c3no[n+]([O-])c3ccc21 | - | - | - | 29 | -
CCn1cc([N+](=O)[O-])c(C(=O)N2N=C(c3ccc4ccccc4c3)CC2c2ccccc2O)n1 (centres undefined) | 3.2 | 14.7 | - | - | -
CCN1CCN(c2cc(C)c3cc(NC(=O)c4ccc(OC)c(OC)c4)ccc3n2)CC1 | - | - | - | 18.6 | 42.5
COc1cccc(C(=O)Nc2ccc3nc(N4CCN(c5ncccn5)CC4)cc(C)c3c2)c1OC | 2.0 | . | 1.7 | . | .
Cc1ccc2[nH]c(=O)c(C(c3nnnn3C3CCCC3)N(Cc3cccnc3)Cc3ccco3)cc2c1 (centres undefined) | - | - | - | - | -
O=C(NCc1ccco1)C1CCN(C(=O)c2cc3sccc3n2Cc2ccc(Cl)cc2)CC1 | 5.7 | - | - | - | -
CN(C1=C(NC(=O)c2ccccc2)C(=O)c2ccccc2C1=O)C1CCS(=O)(=O)C1 (centres undefined) | 2.7 | . | - | . | .
COc1ccc2c(c1)sc1nc(-c3ccccc3)cn12 | - | - | - | 19.5 | -
N=c1c(-c2nc3ccccc3[nH]2)cc(C(=O)c2cccs2)nn1-c1ccc(Cl)cc1 | . | 24 | . | 7.4 | -
CCCCN(CC)c1nc(N)c2c(N)nc(OCC)cc2c1C#N | - | - | - | 33.9 | -
O=C(CSc1nnc(Cc2ccccc2)n1Cc1ccco1)NC12CC3CC(CC(C3)C1)C2 | - | - | - | - | -
Cc1ccc(S(=O)(=O)N(C(=O)c2ccncc2)c2ccc(OC(=O)c3ccncc3)c3ccccc23)cc1 | - | . | - | . | .

From PubChem BioAssay
